Results taken from ChEMBL document CHEMBL1649383, “Mode of action of epoxyphomalins A and B and characterization of related metabolites from the marine-derived fungus Paraconiothyrium sp” (J Nat Prod, 2010).
Values after ≈ are worked out from the molar mass of the structure shown.

Assays:
OVCAR-3 [1] = test: Cytotoxicity against human OVCAR3 cells at 0.1 ug/ml relative to control; format: functional
LNCaP = test: Cytotoxicity against human LNCAP cells at 0.01 ug/ml relative to control; format: functional
HCT-116 [2] = test: Cytotoxicity against human HCT116 cells at 0.001 ug/ml relative to control; format: functional
[3] = Cytotoxicity against human PC3M cells at 0.001 ug/ml relative to control; format: functional, PC-3M
HCT-116 [4] = test: Cytotoxicity against human HCT116 cells at 10 ug/ml relative to control; format: functional
CWR22R [5] = test: Cytotoxicity against human 22Rv1 cells at 0.01 ug/ml relative to control; format: functional
[6] = Cytotoxicity against human MEXF 462NL cells at 0.01 ug/ml relative to control; format: functional
[7] = Cytotoxicity against human MEXF 276L cells at 0.01 ug/ml relative to control; format: functional, MEXF276L
SF-268 = test: Cytotoxicity against human SF268 cells at 10 ug/ml relative to control; format: functional
[8] = Cytotoxicity against human RXF 1781L cells at 1 ug/ml relative to control; format: functional
[9] = Cytotoxicity against human OVXF 1619L cells; format: functional, cell-based
Outline: (§1)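 Monolayer cell survival and proliferation assay run across a panel of 36 human tumor cell lines, with IC50 determined from the resulting growth data.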

MCF7 = test: Cytotoxicity against human MCF7 cells at 0.001 ug/ml relative to control; format: functional
[10] = Cytotoxicity against human RXF 1781L cells; format: functional, cell-based; outline: as §1
NCI-H460 [11] = test: Cytotoxicity against human H460 cells at 0.1 ug/ml relative to control; format: functional
[12] = Cytotoxicity against human PXF 1752L cells; format: functional, cell-based; outline: as §1
[13] = Cytotoxicity against human MEXF 276L cells; format: functional, cell-based; settings: MEXF276L; outline: as §1
[14] = Cytotoxicity against human RXF 393NL cells at 0.001 ug/ml relative to control; format: functional
DU-145 [15] = test: Cytotoxicity against human DU145 cells at 0.1 ug/ml relative to control; format: functional
NCI-H460 [16] = test: Cytotoxicity against human H460 cells at 1 ug/ml relative to control; format: functional
[17] = Cytotoxicity against human RXF 393NL cells at 10 ug/ml relative to control; format: functional
PANC-1 = test: Cytotoxicity against human PANC1 cells at 1 ug/ml relative to control; format: functional
[18] = Cytotoxicity against human LXFA 629L cells; format: functional, cell-based
Outline: (§2)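 Monolayer cell survival and proliferation assay run across a panel of 36 human tumour cell lines; IC50 values determined.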

[19] = Cytotoxicity against human OVXF 899L cells at 1 ug/ml relative to control; format: functional
[20] = Cytotoxicity against human LXFL 1121L cells; format: functional, cell-based; outline: as §2
[21] = Cytotoxicity against human MEXF 394NL cells; format: functional, cell-based; outline: as §1
DU-145 [22] = test: Cytotoxicity against human DU145 cells at 10 ug/ml relative to control; format: functional
[23] = Cytotoxicity against human MEXF 520L cells at 0.1 ug/ml relative to control; format: functional
[24] = Cytotoxicity against human LXFL 1121L cells at 0.1 ug/ml relative to control; format: functional
[25] = Cytotoxicity against human LXFL 1121L cells at 0.01 ug/ml relative to control; format: functional
[26] = Cytotoxicity against human LXFL 529L cells at 0.001 ug/ml relative to control; format: functional
[27] = Cytotoxicity against human CNXF 498NL cells at 0.001 ug/ml relative to control; format: functional
[28] = Cytotoxicity against human MEXF 520L cells at 0.001 ug/ml relative to control; format: functional
[29] = Cytotoxicity against human OVXF 1619L cells at 0.1 ug/ml relative to control; format: functional
[30] = Cytotoxicity against human GXF251L cells at 0.001 ug/ml relative to control; format: functional
OVCAR-3 [31] = test: Cytotoxicity against human OVCAR3 cells; format: functional, cell-based; outline: as §1
[32] = Cytotoxicity against human PAXF 1657L cells at 0.1 ug/ml relative to control; format: functional
HT-29 [33] = test: Cytotoxicity against human HT-29 cells at 0.1 ug/ml relative to control; format: functional
HT-29 [34] = test: Cytotoxicity against human HT-29 cells at 1 ug/ml relative to control; format: functional
[35] = Cytotoxicity against human OVXF 899L cells at 0.1 ug/ml relative to control; format: functional
[36] = Cytotoxicity against human LXFL 529L cells at 0.1 ug/ml relative to control; format: functional
[37] = Cytotoxicity against human BXF 1218L cells at 0.1 ug/ml relative to control; format: functional
OVCAR-3 [38] = test: Cytotoxicity against human OVCAR3 cells at 0.001 ug/ml relative to control; format: functional
[39] = Cytotoxicity against human PAXF 1657L cells at 0.01 ug/ml relative to control; format: functional
[40] = Cytotoxicity against human PAXF 1657L cells at 10 ug/ml relative to control; format: functional
[41] = Cytotoxicity against human LXFL 529L cells at 10 ug/ml relative to control; format: functional
CWR22R [42] = test: Cytotoxicity against human 22Rv1 cells at 0.1 ug/ml relative to control; format: functional
[43] = Cytotoxicity against human RXF 1781L cells at 0.01 ug/ml relative to control; format: functional
[44] = Cytotoxicity against human RXF 944L cells at 0.1 ug/ml relative to control; format: functional
CWR22R [45] = test: Cytotoxicity against human 22Rv1 cells at 1 ug/ml relative to control; format: functional
NCI-H460 [46] = test: Cytotoxicity against human H460 cells at 0.01 ug/ml relative to control; format: functional
[47] = Cytotoxicity against human OVXF 899L cells at 10 ug/ml relative to control; format: functional
[48] = Cytotoxicity against human MEXF 514L cells at 0.01 ug/ml relative to control; format: functional
[49] = Cytotoxicity against human LXFA 289L cells at 0.01 ug/ml relative to control; format: functional
OVCAR-3 [50] = test: Cytotoxicity against human OVCAR3 cells at 1 ug/ml relative to control; format: functional
HCT-116 [51] = test: Cytotoxicity against human HCT116 cells at 0.01 ug/ml relative to control; format: functional
[52] = Cytotoxicity against human RXF 393NL cells at 1 ug/ml relative to control; format: functional

## C=C1[C@@H](O)[C@H]2O[C@@]2(C[C@H]2C(C)=CC[C@H]3C(C)(C)CCC[C@]23C)[C@@H](O)[C@H]1O [EPOXYPHOLAMIN D]
OVCAR-3 [1]
  Activity: 91%
LNCaP
  Activity: 111%
HCT-116 [2]
  Activity: 88%
[3]
  Activity: 120%
HCT-116 [4]
  Activity: 4%
CWR22R [5]
  Activity: 81%
[6]
  Activity: 122%
[7]
  Activity: 98%
SF-268
  Activity: 1%
[8]
  Activity: 100%
[9]
  IC50: 10.2 µM
  IC70: 6.09 µg/mL (≈ 16.8 µM)
  IC90: 10 µg/mL (≈ 27.6 µM)
MCF7
  Activity: 91%
[10]
  IC50: 11.8 µM
  IC70: 7.69 µg/mL (≈ 21.2 µM)
  IC90: 13.8 µg/mL (≈ 38 µM)
NCI-H460 [11]
  Activity: 91%
[12]
  IC50: 2.29 µM
  IC70: 3.05 µg/mL (≈ 8.42 µM)
  IC90: 12.3 µg/mL (≈ 34 µM)
[13]
  IC50: 4.69 µM
  IC70: 5.54 µg/mL (≈ 15.3 µM)
  IC90: 18.1 µg/mL (≈ 49.8 µM)
[14]
  Activity: 98%
DU-145 [15]
  Activity: 88%
NCI-H460 [16]
  Activity: 86%
[17]
  Activity: 10%
PANC-1
  Activity: 68%
[18]
  IC50: 3.2 µM
  IC70: 3.08 µg/mL (≈ 8.51 µM)
  IC90: 8.22 µg/mL (≈ 22.7 µM)
[19]
  Activity: 84%
[20]
  IC50: 8.94 µM
  IC70: 5.35 µg/mL (≈ 14.8 µM)
  IC90: 8.82 µg/mL (≈ 24.3 µM)
[21]
  IC50: 6.76 µM
  IC70: 4.64 µg/mL (≈ 12.8 µM)
  IC90: 8.8 µg/mL (≈ 24.3 µM)
DU-145 [22]
  Activity: 12%
[23]
  Activity: 92%
[24]
  Activity: 146%
[25]
  Activity: 135%
[26]
  Activity: 99%
[27]
  Activity: 102%
[28]
  Activity: 97%
[29]
  Activity: 81%
[30]
  Activity: 105%
OVCAR-3 [31]
  IC50: 1.96 µM
  IC70: 2.71 µg/mL (≈ 7.48 µM)
  IC90: 12.6 µg/mL (≈ 34.7 µM)
[32]
  Activity: 92%
HT-29 [33]
  Activity: 108%
HT-29 [34]
  Activity: 121%
[35]
  Activity: 97%
[36]
  Activity: 100%
[37]
  Activity: 104%
OVCAR-3 [38]
  Activity: 100%
[39]
  Activity: 103%
[40]
  Activity: 9%
[41]
  Activity: 14%
CWR22R [42]
  Activity: 90%
[43]
  Activity: 95%
[44]
  Activity: 95%
CWR22R [45]
  Activity: 48%
NCI-H460 [46]
  Activity: 98%
[47]
  Activity: 12%
[48]
  Activity: 123%
[49]
  Activity: 101%
OVCAR-3 [50]
  Activity: 43%
HCT-116 [51]
  Activity: 97%
[52]
  Activity: 118%
